What is called Kd is the free concentration of one partner at which half of the binding sites on the other are occupied at equilibrium, for simple one-to-one binding.

This is an account of results in the RNAGym collection of RNA variant scans (doi:10.1038/nmeth.2970).

To fix the notation:
B1: NELF-E aptamer (parent)
chain: CCCAACGACUGCCGAGCGAGAUUACGCUUGAGCGCCCCACUGAGGAUGCCCACGGGCGAUUGGGGCACGG

Variants of B1 are the subject of the data set. As to the kind of experiment: HiTS-RAP. Conditions: with NELF-E (Drosophila). The method, boiled down:
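Kd came from weighted Hill fits to the first binding curve, with intensities normalised to sequencing intensity and averaged per sequence, keeping only fits whose variance was below 1,000,000. That curve was imaged on an Illumina GAIIx flowcell, where sequenced aptamer DNA templates with a T7 promoter and ter site had been transcribed in situ by T7 RNA polymerase and halted by GST-Tus (30 minutes, 37°C). Before each image, clusters equilibrated for 30 minutes at room temperature with NELF-E-mOrange at 0.064 to 1000 nM in HEPES binding buffer.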
Take G11U C50U: the Kd stood at 17.7 nM.

Regarding C12G C37U, the Kd was 16.6 nM.

As for C12G C37G, the equilibrium dissociation constant (Kd) was determined as 7.38 nM.

For C13U G14U, the Kd worked out at 5.39 nM.

Turning to C13G G63A, the Kd came to 20.2 nM.

Regarding C13G G63U, the Kd stood at 7.98 nM.

For the variant C13U U28C, the Kd worked out at 6.27 nM.

For G11U C37U, the Kd came to 7.71 nM.

Turning to C12A U23G, the Kd was 5.88 nM.

Turning to G11U G32A, the Kd stood at 6.15 nM.

C12G G63U: the Kd came to 13.7 nM.

In the case of G14A C57U, the Kd amounted to 6.72 nM.

With G11U C12G, the dissociation constant (Kd) was determined as 5.8 nM.

Consider G11U C12U, for which the Kd came to 4.76 nM.

In the case of C12G U47G, the Kd came out at 8.13 nM.

For the variant G11U U47G, the Kd was 7.92 nM.

G11U G64A: the equilibrium dissociation constant (Kd) is 9.29 nM.

C12G G20U: the Kd was determined as 7.97 nM.

C13G G64A: the Kd worked out at 6.69 nM.

For the variant C13G G64U, the Kd turned out to be 8.93 nM.

Regarding C13G G64C, the Kd was 5.83 nM.

C12G A46G: the Kd amounted to 44.8 nM.

In the case of C13G C51U, the Kd is 6.36 nM.

With C13G A19G, the Kd amounted to 5.43 nM.

With C13G A19U, the equilibrium dissociation constant (Kd) was found to be 4.52 nM.

In the case of G14A G30A, the Kd turned out to be 5.61 nM.

Take C13G G26A: the Kd is 4.79 nM.

With C13G G26U, the Kd worked out at 5.51 nM.

As to C13A U29G, the Kd came out at 5.66 nM.

For the variant C12G G42A, the Kd stood at 39.8 nM.

In the case of C13G C25U, the Kd amounted to 5.55 nM.

C13G C25G: the Kd came out at 5.76 nM.

Consider C12G A24G, for which the Kd came out at 5.9 nM.

As for C13U U41G, the Kd stood at 5.56 nM.

Regarding C13G C66U, the Kd stood at 5.32 nM.

For the variant G11U G55A, the Kd came out at 8.79 nM.

Turning to G11U G55U, the Kd was determined as 7.1 nM.

As to G14U A19U, the Kd was 7.38 nM.

In the case of G14U A19G, the Kd worked out at 6.25 nM.

In the case of C13U A15U, the Kd came out at 4.83 nM.

Regarding C12U A24G, the Kd amounted to 5.74 nM.

C13G G65U: the Kd came to 6.4 nM.

Regarding C13G G65A, the Kd stood at 5.31 nM.

On to C13A G20U, for which the Kd came to 7.23 nM.

For G11U U23G, the Kd amounted to 6.33 nM.

Turning to G14C U29G, the Kd was found to be 5.67 nM.

Consider C13G U41A, for which the Kd amounted to 83.4 nM.

With C13G U41C, the equilibrium dissociation constant (Kd) was determined as 64.2 nM.

C13G U41G: the Kd worked out at 5.26 nM.

For G11U G34A, the Kd amounted to 6.7 nM.

Consider C12G, for which the Kd came to 5.44 nM.

For C12A, the Kd was found to be 4.42 nM.

Turning to C12U, the Kd was found to be 4.54 nM.

Turning to C13G A39G, the Kd was 9.58 nM.

In the case of C13G A39U, the dissociation constant (Kd) amounted to 19 nM.

On to C13U G55A, for which the dissociation constant (Kd) was determined as 5.87 nM.

Consider G14A A67G, for which the Kd is 5.51 nM.

In the case of G14A A67U, the Kd came out at 6.56 nM.

On to C12G A19G, for which the Kd is 5.93 nM.

Turning to G11U A59U, the dissociation constant Kd was determined as 48.9 nM.

Take G11U A59G: the Kd was found to be 17.7 nM.

Take G11U U22G: the Kd is 6.4 nM.

Regarding C13G G34U, the Kd was determined as 5.43 nM.

As for C13G G34A, the Kd was found to be 8.12 nM.

For C13G C33U, the Kd worked out at 5.79 nM.

As for C13G C33G, the Kd came to 6.05 nM.

Regarding C13G A21G, the Kd amounted to 4.63 nM.

For the variant C13G A21U, the Kd came out at 5.52 nM.

On to G14A U22C, for which the Kd amounted to 5.13 nM.

Turning to G14A U22G, the Kd is 5.03 nM.

Turning to G11U G14U, the equilibrium dissociation constant (Kd) was 6.82 nM.

As for G11U G14A, the Kd turned out to be 6.87 nM.

Turning to G11U U61A, the equilibrium dissociation constant (Kd) was 41.1 nM.

For G11U U61C, the Kd is 64.3 nM.

For G11U G26A, the Kd came out at 5.08 nM.

G11U G26U: the dissociation constant Kd stood at 6.79 nM.

For the variant C12U C13U, the Kd amounted to 3.39 nM.

C12U C13G: the Kd was determined as 5.4 nM.

Regarding G14U A21U, the Kd is 6.73 nM.

Turning to G14U A21G, the Kd worked out at 6.69 nM.

Regarding G11U A43G, the Kd was 45.8 nM.

On to G14U A31G, for which the Kd came out at 7.27 nM.

Regarding G14A G16U, the Kd stood at 6.52 nM.

Regarding G14A G16A, the Kd is 6.86 nM.

In the case of C12G A31G, the Kd was determined as 7.14 nM.

With G11U A67G, the Kd was determined as 6.41 nM.

For G11U A67U, the Kd was 9.06 nM.

With C13U C17G, the Kd came to 5.11 nM.

In the case of C13U C17U, the Kd came out at 4 nM.

For the variant G11U C13A, the Kd was 6.58 nM.

In the case of G11U C13U, the Kd turned out to be 6.19 nM.

G11U C13G: the Kd stood at 5.71 nM.

Take G14U A15G: the Kd was found to be 6.08 nM.

Regarding G14U A15U, the Kd stood at 6.94 nM.

On to C12G G34A, for which the Kd is 7.36 nM.

For the variant C12G C66U, the Kd amounted to 6.17 nM.

As to C12G A39G, the Kd amounted to 10.3 nM.

As to C12G A39U, the Kd was determined as 25 nM.

For the variant C13U C37U, the Kd is 7.46 nM.

As for G11U A31G, the Kd worked out at 7.38 nM.

G11U A31U: the Kd was 6.12 nM.

Consider C12G A52U, for which the Kd came to 16.2 nM.

Consider C12G A52G, for which the Kd was found to be 5.15 nM.

For the variant G11U G65A, the Kd amounted to 5.5 nM.

Regarding G11U G65U, the Kd was found to be 7.6 nM.

As to G14A A24G, the dissociation constant Kd stood at 5.71 nM.

As for C12G G18A, the Kd came out at 7.26 nM.

For C13G G20A, the Kd turned out to be 7.5 nM.

Take C13G G20U: the equilibrium dissociation constant (Kd) stood at 6.39 nM.

For the variant C13G C53G, the Kd was 7.39 nM.

On to C13G C53U, for which the Kd is 3.49 nM.

Turning to C13A A24G, the Kd was 9.1 nM.

Consider C13G C35U, for which the Kd stood at 14.4 nM.

For G11U A24G, the Kd was found to be 5.82 nM.

For the variant G11U A24U, the Kd was found to be 5.45 nM.

As for C13G G18A, the Kd came to 5.31 nM.

For the variant C13G G18U, the Kd was 6.2 nM.

As to C12G G16U, the Kd was found to be 7.23 nM.

As to G14A C51U, the dissociation constant Kd worked out at 7.06 nM.

For G14A G54A, the Kd was 12.4 nM.

With C13G A24G, the Kd was determined as 5.57 nM.

For C13G A24U, the Kd stood at 7.79 nM.

With C13G C40G, the Kd came to 5.72 nM.

In the case of C13G U47A, the Kd is 11.8 nM.

C13G U47G: the Kd amounted to 6.66 nM.

In the case of C13U G54A, the Kd was 8.87 nM.

With C12G C53U, the dissociation constant (Kd) was 5.74 nM.

G11U A39G: the dissociation constant Kd is 11.4 nM.

G11U A39U: the Kd came to 21.3 nM.

G14U A39U: the Kd amounted to 32.5 nM.

As for G14U A39G, the Kd stood at 9.72 nM.

With C13U C25G, the Kd was found to be 4.69 nM.

As to C13G A15G, the Kd stood at 6.03 nM.

C13G A15U: the Kd was found to be 6.13 nM.

Regarding G11U A52U, the Kd came to 16.5 nM.

In the case of G11U A52G, the Kd worked out at 3.84 nM.

In the case of C12U A31G, the Kd came to 6.76 nM.

Take G14A C33U: the Kd was 6.15 nM.

For the variant C13A U23G, the Kd is 5.96 nM.

For the variant C13G A59G, the Kd was 12.2 nM.

As to C13G A59U, the Kd amounted to 42.1 nM.

Regarding G14U A46G, the Kd is 57.2 nM.

Take G14A U61A: the Kd was 30.3 nM.

With G14A U23G, the Kd amounted to 5.88 nM.

Turning to C12G C13U, the dissociation constant (Kd) amounted to 5.88 nM.

Take C12G C13G: the Kd was 5.01 nM.

Regarding C12G G64A, the Kd was 8.49 nM.

C13U U23G: the dissociation constant Kd came out at 4.9 nM.

For C12G G14A, the Kd worked out at 5.91 nM.

In the case of C12G G14U, the Kd worked out at 6.28 nM.

With G14U A43G, the Kd is 116 nM.

G14U A43U: the Kd was 84.4 nM.

Regarding G11U C53U, the Kd was determined as 3.96 nM.

Turning to C13U A67U, the Kd amounted to 3.81 nM.

C12G C57U: the Kd was found to be 6.51 nM.

Take G11U C17G: the Kd came to 5.84 nM.

Regarding G11U C17U, the Kd came to 5.76 nM.

In the case of C13U A24G, the equilibrium dissociation constant (Kd) was 5.12 nM.

Consider C13G C17U, for which the Kd came to 5.43 nM.

With C13G C17G, the Kd was 4.68 nM.

G14U: the Kd stood at 5.68 nM.

Consider G14A, for which the Kd is 4.94 nM.

G14C: the Kd amounted to 5.95 nM.

For C13G A67G, the Kd is 5.62 nM.

Turning to C13G A67U, the Kd is 7.5 nM.

For G14A U28C, the Kd came to 7.17 nM.

For C13G U22G, the Kd amounted to 5.27 nM.
